Source: publication PMC6044914 (ACS Omega, 2017)
≈ marks a conversion by molar mass, not a printed value. Like-named read-outs stand apart in the source and are kept apart here.

What was measured:
[1] = tested on: M. tuberculosis H37Rv (London Pride); assay: microbe, parasite or virus in culture; assay type: cell-based, Mycobacterium tuberculosis; settings: for MIC: Mycobacterium tuberculosis, H37RV; for activity against M. tuberculosis (in words): SAR discussion
[2] = rats; rapidly metabolized; cited from earlier work
[3] = tested on: nonreplicating M. tuberculosis (nutrient starvation); settings: previous work; cited from earlier work
[4] = tested on: Vero cells; settings: African green monkey
[5] = Pharmacokinetic profiling in the rat; assay type: in vivo; settings: plasma; for bioavailability: oral; for AUC: po
[6] = tested on: S. aureus RN4220; assay: Spectrum, MIC99 by serial dilution agar method; assay type: cell-based, Staphylococcus aureus; settings: for MIC: Staphylococcus aureus, RN4220, read-out: MIC (μM) St. aureus
Summary of the method: (§1)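 Serial-dilution agar MIC99 with test compound in the agar. Organisms were grown on different media: B. subtilis Marburg on nutrient agar, E. coli DH5α and S. aureus RN4220 on LB agar, M. smegmatis mc2155 on Middlebrook 7H10 + 10% v/v OADC, P. aeruginosa BAA 47 PA0 on tryptic soy agar, S. cerevisiae Y187 on YPD agar. Late-log culture was plated and incubated at 37 °C until large colonies formed on no-compound plates. MIC99 is the lowest concentration giving <1% growth.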

[7] = tested on: E. coli DH5α; assay: Spectrum, MIC99 by serial dilution agar method; assay type: cell-based; settings: Escherichia coli, read-out: MIC (μM) E. coli
Summary of the method: as §1

[8] = tested on: S. cerevisiae Y187; assay: Spectrum, MIC99 by serial dilution agar method; assay type: cell-based, Saccharomyces cerevisiae; settings: for MIC: Saccharomyces cerevisiae, Y187, read-out: MIC (μM) Sa. cerevisiae
Summary of the method: as §1

[9] = tested on: P. aeruginosa BAA 47 PA0; assay: Spectrum, MIC99 by serial dilution agar method; assay type: cell-based; settings: Pseudomonas aeruginosa, BAA47, read-out: MIC (μM) P. aeruginosa
Summary of the method: as §1

[10] = tested on: B. subtilis Marburg; assay: Spectrum, MIC99 by serial dilution agar method; assay type: cell-based; settings: Bacillus subtilis, read-out: MIC (μM) B. subtilis
Summary of the method: as §1

[11] = tested on: replicating M. tuberculosis; assay: Kill kinetics in replicating conditions; assay type: cell-based, Mycobacterium tuberculosis; settings: for bactericidal activity against replicating M. tuberculosis (in words): aerobic conditions; for concentration at which bactericidal, replicating M. tuberculosis: bactericidal = at least 3 logs kill in 21 days
[12] = tested on: nonreplicating M. tuberculosis (nutrient starvation); assay: Kill kinetics under starvation; assay type: cell-based, Mycobacterium tuberculosis; settings: for concentration at which bactericidal, nonreplicating M. tuberculosis: concentrations as low as
[13] = tested on: M. smegmatis mc^2155; assay: Spectrum, MIC99 by serial dilution agar method; assay type: cell-based, Mycobacterium smegmatis
Summary of the method: as §1

Question: Which MIC ([1]; 120 h) does the source give for `CC(=O)Oc1ccccc1C(=O)Nc1ncc([N+](=O)[O-])s1` [compound 1, 2-(5-Nitrothiazol-2-ylcarbamoyl)phenyl Acetate, reference compound] here?
Answer: Its MIC is 14 µM.

Question: And the MIC ([1]; read-out: minimum inhibitory concentration (MIC))?
Answer: The MIC was 14 µM.

Question: What about the “detection in plasma or urine” value [2] of the same compound?
Answer: The value was “not detectable”.

Question: What about the “activity against nonreplicating or persistent M. tuberculosis (in words)” value [3] of the same compound?
Answer: The value was “good activity”.

Question: What about the “TC50” value [4] of the same compound?
Answer: Its value is over 20 µM.

Question: For `O=C(Nc1ncc([N+](=O)[O-])s1)c1ccccc1O` [compound 2, 2-Hydroxy-N-(5-nitrothiazol-2-yl)benzamide, reference compound], which Vd [5] is on record?
Answer: Its Vd is 0.698 ± 0.327 L/kg.

Question: What about the clearance [5] of the same compound?
Answer: The clearance was 57.5 ± 3.3 mL/min/kg.

Question: What about the bioavailability [5] of the same compound?
Answer: Its bioavailability is 5.8 ± 0.1%.

Question: And the AUC [5]?
Answer: Its AUC is 167 ± 10 ng·h/mL.

Question: And the MIC ([1]; 120 h)?
Answer: Its MIC is 20 µM (≈ 5.3 µg/mL).

Question: What about the “TC50” value [4] of the same compound?
Answer: Its value is over 20 µM.

Question: For `O=C(Nc1ncc([N+](=O)[O-])s1)c1ccccc1` [compound 4, N-(5-nitrothiazol-2-yl)benzamide], which Vd [5] is on record?
Answer: The Vd was 0.18 ± 0.006 L/kg.

Question: And the clearance [5]?
Answer: Its clearance is 6.1 ± 0.5 mL/min/kg.

Question: What about the bioavailability [5] of the same compound?
Answer: The bioavailability was 63.5 ± 6.9%.

Question: For `CCC(C)(C)C(=O)Oc1ccccc1C(=O)Nc1ncc([N+](=O)[O-])s1` [compound 8, 2-((5-Nitrothiazol-2-yl)carbamoyl)phenyl 2,2-Dimethylbutanoate], which MIC [6] is on record?
Answer: The MIC was over 50 µM.

Question: What about the MIC [7] of the same compound?
Answer: Its MIC is over 25 µM.

Question: And the “improvement in activity relative to 1” value [1]?
Answer: The value was 10 fold.

Question: And the MIC ([1]; 120 h)?
Answer: Its MIC is 1.4 ± 0.07 µM (≈ 0.509 µg/mL).

Question: What about the “activity against M. tuberculosis (in words)” value [1] of the same compound?
Answer: Its value is “showed activity”.

Question: And the MIC [8]?
Answer: The MIC was over 100 µM.

Question: What about the MIC [9] of the same compound?
Answer: The MIC was over 100 µM.

Question: What about the MIC [10] of the same compound?
Answer: Its MIC is 1 µM (≈ 0.363 µg/mL).

Question: What about the “TC50” value [4] of the same compound?
Answer: The value was 6.2 µM.

Question: And the “bactericidal activity against replicating M. tuberculosis (in words)” value [11]?
Answer: The value was “rapidly bactericidal”.

Question: And the “kill of replicating M. tuberculosis” value ([11]; in 7 days at 10× MIC)?
Answer: Its value is over 4 log.

Question: What does the source list for `Cc1cccc(C(=O)Nc2ncc([N+](=O)[O-])s2)c1O` [compound 13, 2-Hydroxy-3-methyl-N-(5-nitrothiazol-2-yl)benzamide]?
Answer: Vd [5]: 0.16 ± 0.012 L/kg; clearance [5]: 8.96 ± 0.51 mL/min/kg; bioavailability [5]: 72.5 ± 18.4%

Question: What does the source list for `O=C(Nc1ncc([N+](=O)[O-])s1)c1ccccn1` [compound 19, N-(5-Nitrothiazol-2-yl)picolinamide]?
Answer: MIC [6]: > 100 µM; MIC [7]: > 100 µM; MIC ([1]; 120 h): 2.4 ± 0.0071 µM (≈ 0.601 µg/mL); activity against M. tuberculosis (in words) [1]: improved activity; susceptibility of S. cerevisiae (in words) [8]: sensitive; MIC [8]: 12.5 µM (≈ 3.13 µg/mL); MIC [9]: > 100 µM; MIC [10]: 3.1 µM (≈ 0.776 µg/mL); bactericidal activity under nonreplicating conditions (in words) [12]: bactericidal activity; concentration at which bactericidal, nonreplicating M. tuberculosis [12]: ≤ 1.25 × MIC; TC50 [4]: 20 µM; bactericidal activity against replicating M. tuberculosis (in words) [11]: bactericidal; concentration at which bactericidal, replicating M. tuberculosis [11]: ≥ 5 times the MIC; susceptibility of M. smegmatis (in words) [13]: sensitive

Question: For `O=C(Nc1ncc([N+](=O)[O-])s1)C1CCCCC1` [compound 28, N-(5-Nitrothiazol-2-yl)cyclohexanecarboxamide], which Vd [5] is on record?
Answer: The Vd was 0.68 ± 0.12 L/kg.

Question: And the clearance [5]?
Answer: The clearance was 69.8 ± 4.3 mL/min/kg.

Question: What about the bioavailability [5] of the same compound?
Answer: The bioavailability was 17.5 ± 4.2%.

Question: And the AUC [5]?
Answer: The AUC was 418 ± 96 ng·h/mL.

Question: What about the MIC [1] of the same compound?
Answer: The MIC was over 20 µM.

Question: What about the “activity against M. tuberculosis (in words)” value [1] of the same compound?
Answer: The value was “loss of activity”.

Question: With `O=C(Nc1ccccc1)Nc1ncc([N+](=O)[O-])s1` [compound 37, 1-(5-Nitrothiazol-2-yl)-3-phenylurea] as the compound, how does the “susceptibility of S. aureus (in words)” value [6] read?
Answer: Its value is “sensitive”.

Question: And the MIC [6]?
Answer: Its MIC is 50 µM (≈ 13.2 µg/mL).

Question: And the MIC [7]?
Answer: Its MIC is over 100 µM.

Question: What about the MIC [1] of the same compound?
Answer: Its MIC is 17 ± 4.2 µM (≈ 4.49 µg/mL).

Question: And the “activity against M. tuberculosis (in words)” value [1]?
Answer: Its value is “comparable activity to the parent compound 1”.

Question: And the MIC [8]?
Answer: The MIC was over 100 µM.

Question: What about the MIC [9] of the same compound?
Answer: The MIC was over 100 µM.

Question: And the MIC [10]?
Answer: Its MIC is 50 µM (≈ 13.2 µg/mL).

Question: And the “bactericidal activity under nonreplicating conditions (in words)” value [12]?
Answer: Its value is “bactericidal activity”.

Question: And the “concentration at which bactericidal, nonreplicating M. tuberculosis” value [12]?
Answer: Its value is at most 1.25 × MIC.

Question: What about the “bactericidal activity against replicating M. tuberculosis (in words)” value [11] of the same compound?
Answer: The value was “bactericidal activity”.

Question: And the “concentration at which bactericidal, replicating M. tuberculosis” value [11]?
Answer: The value was “equivalent to the MIC”.

Question: And the “kill of replicating M. tuberculosis” value ([11]; in 21 days, at concentrations equivalent to the MIC)?
Answer: The value was “at least 3 logs”.

Question: With `CO[C@H]1/C=C/O[C@@]2(C)Oc3c(C)c(O)c4c(O)c(c(/C=N/N5CCN(C)CC5)c(O)c4c3C2=O)NC(=O)/C(C)=C\C=C\[C@H](C)[C@H](O)[C@@H](C)[C@@H](O)[C@@H](C)[C@H](OC(C)=O)[C@@H]1C` [rifampicin, reference compound] as the compound, how does the MIC ([1]; 120 h) read?
Answer: Its MIC is 0.004 µM (≈ 0.00329 µg/mL).

Question: And the “TC50” value [4]?
Answer: The value was over 50 µM.
